Source: PMC9486889 (Japanese Journal of Clinical Oncology, 2022)

Experiment: Phase I dose-escalation: DLT/MTD and treatment-emergent adverse events
Assay type: in vivo, Japanese patients
Outline: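 Open-label, non-randomized 3+3 dose escalation, starting at 30 mg oral BIW with planned escalation to 50 mg, in continuous 4-week cycles. The DLT window was 28 days from first dose. DLTs were grade 4 hematologic toxicity, grade ≥3 febrile neutropenia, grade 3 thrombocytopenia with significant bleeding, other grade ≥3 non-hematologic toxicity, or troponin rising on 3 consecutive days. AEs were coded by MedDRA 19.1 and graded by CTCAE 4.03.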

SMILES: Nc1cc(F)ccc1NC(=O)c1ccc(CNC(=O)/C=C/c2cccnc2)cc1 [HBI-8000, tucidinostat]
- Grade 3: Number of patients with at least one TEAE (30 mg BIW (N = 7)): 5 (71.4) n (%)
- Grade 3 TEAE: Abdominal pain (30 mg BIW (N = 7)): 0 (0) n (%)
- Grade 3 TEAE: Alanine aminotransferase increased (30 mg BIW (N = 7)): 0 (0) n (%)
- Grade 3 TEAE: Anaemia (30 mg BIW (N = 7)): 1 (14.3) n (%)
- Grade 3 TEAE: Blood creatine phosphokinase increased (30 mg BIW (N = 7)): 1 (14.3) n (%)
- Grade 3 TEAE: Enterocolitis (30 mg BIW (N = 7)): 0 (0) n (%)
- Grade 3 TEAE: Erythema multiforme (30 mg BIW (N = 7)): 0 (0) n (%)
- Grade 3 TEAE: Erythema nodosum (30 mg BIW (N = 7)): 0 (0) n (%)
- Grade 3 TEAE: Hyperglycaemia (30 mg BIW (N = 7)): 0 (0) n (%)
- Grade 3 TEAE: Hypertriglyceridaemia (30 mg BIW (N = 7)): 0 (0) n (%)
- Grade 3 TEAE: Lymphocyte count decreased (30 mg BIW (N = 7)): 1 (14.3) n (%)
- Grade 3 TEAE: Neutropenia (30 mg BIW (N = 7)): 1 (14.3) n (%)
- Grade 3 TEAE: Parkinsonism (30 mg BIW (N = 7)): 1 (14.3) n (%)
- Grade 3 TEAE: Pyrexia (30 mg BIW (N = 7)): 0 (0) n (%)
- Grade 3 TEAE: Rash generalized (30 mg BIW (N = 7)): 1 (14.3) n (%)
- Grade 3 TEAE: Thrombocytopenia (30 mg BIW (N = 7)): 0 (0) n (%)
- Grade 4: Number of patients with at least one TEAE (30 mg BIW (N = 7)): 0 (0) n (%)
- Grade 4 TEAE: Abdominal pain (30 mg BIW (N = 7)): 0 (0) n (%)
- Grade 4 TEAE: Alanine aminotransferase increased (30 mg BIW (N = 7)): 0 (0) n (%)
- Grade 4 TEAE: Anaemia (30 mg BIW (N = 7)): 0 (0) n (%)
- Grade 4 TEAE: Blood creatine phosphokinase increased (30 mg BIW (N = 7)): 0 (0) n (%)
- Grade 4 TEAE: Enterocolitis (30 mg BIW (N = 7)): 0 (0) n (%)
- Grade 4 TEAE: Erythema multiforme (30 mg BIW (N = 7)): 0 (0) n (%)
- Grade 4 TEAE: Erythema nodosum (30 mg BIW (N = 7)): 0 (0) n (%)
- Grade 4 TEAE: Hyperglycaemia (30 mg BIW (N = 7)): 0 (0) n (%)
- Grade 4 TEAE: Hypertriglyceridaemia (30 mg BIW (N = 7)): 0 (0) n (%)
- Grade 4 TEAE: Lymphocyte count decreased (30 mg BIW (N = 7)): 0 (0) n (%)
- Grade 4 TEAE: Neutropenia (30 mg BIW (N = 7)): 0 (0) n (%)
- Grade 4 TEAE: Neutrophil count decreased (30 mg BIW (N = 7)): 0 (0) n (%)
- Grade 4 TEAE: Parkinsonism (30 mg BIW (N = 7)): 0 (0) n (%)
- Grade 4 TEAE: Pyrexia (30 mg BIW (N = 7)): 0 (0) n (%)
- Grade 4 TEAE: Rash generalized (30 mg BIW (N = 7)): 0 (0) n (%)
- Grade 4 TEAE: Thrombocytopenia (30 mg BIW (N = 7)): 0 (0) n (%)
- Grade 4 TEAE: White blood cell count decreased (30 mg BIW (N = 7)): 0 (0) n (%)
- Number of patients with at least one related TEAE (30 mg BIW (N = 7)): 6 (85.7) n (%)
- TEAE: Abdominal pain (30 mg BIW (N = 7)): 1 (14.3) n (%)
- TEAE: Anaemia (30 mg BIW (N = 7)): 5 (71.4) n (%)
- TEAE: Back pain (30 mg BIW (N = 7)): 0 (0) n (%)
- TEAE: C-reactive protein increased (30 mg BIW (N = 7)): 1 (14.3) n (%)
- TEAE: Decreased appetite (30 mg BIW (N = 7)): 1 (14.3) n (%)
- TEAE: Diarrhoea (30 mg BIW (N = 7)): 3 (42.9) n (%)
- TEAE: Dysgeusia (30 mg BIW (N = 7)): 2 (28.6) n (%)
- TEAE: Fatigue (30 mg BIW (N = 7)): 3 (42.9) n (%)
- TEAE: Headache (30 mg BIW (N = 7)): 1 (14.3) n (%)
- TEAE: Hypertriglyceridaemia (30 mg BIW (N = 7)): 1 (14.3) n (%)
- TEAE: Hyperuricaemia (30 mg BIW (N = 7)): 2 (28.6) n (%)
- TEAE: Hypocalcaemia (30 mg BIW (N = 7)): 0 (0) n (%)
- TEAE: Hypokalaemia (30 mg BIW (N = 7)): 2 (28.6) n (%)
- TEAE: Insomnia (30 mg BIW (N = 7)): 1 (14.3) n (%)
- TEAE: Nasopharyngitis (30 mg BIW (N = 7)): 0 (0) n (%)
- TEAE: Nausea (30 mg BIW (N = 7)): 1 (14.3) n (%)
- TEAE: Neutropenia (30 mg BIW (N = 7)): 1 (14.3) n (%)
- TEAE: Neutrophil count decreased (30 mg BIW (N = 7)): 2 (28.6) n (%)
- TEAE: Platelet count decreased (30 mg BIW (N = 7)): 3 (42.9) n (%)
- TEAE: Pyrexia (30 mg BIW (N = 7)): 1 (14.3) n (%)
- TEAE: Thrombocytopenia (30 mg BIW (N = 7)): 2 (28.6) n (%)
- TEAE: Weight decreased (30 mg BIW (N = 7)): 1 (14.3) n (%)
- TEAE: White blood cell count decreased (30 mg BIW (N = 7)): 3 (42.9) n (%)
- TEAEs that led to dose reduction or dose delay (30 mg BIW cohort): four
- TEAEs that led to treatment discontinuation (30 mg BIW cohort): two
- Dose-limiting toxicities (30 mg BIW cohort, six patients assessed, Cycle 1): no dose-limiting toxicitys
- Grade 3: Number of patients with at least one TEAE (40 mg BIW (N = 7)): 4 (57.1) n (%)
- Grade 3 TEAE: Abdominal pain (40 mg BIW (N = 7)): 1 (14.3) n (%)
- Grade 3 TEAE: Alanine aminotransferase increased (40 mg BIW (N = 7)): 1 (14.3) n (%)
- Grade 3 TEAE: Anaemia (40 mg BIW (N = 7)): 0 (0) n (%)
- Grade 3 TEAE: Blood creatine phosphokinase increased (40 mg BIW (N = 7)): 0 (0) n (%)
- Grade 3 TEAE: Enterocolitis (40 mg BIW (N = 7)): 1 (14.3) n (%)
- Grade 3 TEAE: Erythema multiforme (40 mg BIW (N = 7)): 1 (14.3) n (%)
- Grade 3 TEAE: Erythema nodosum (40 mg BIW (N = 7)): 1 (14.3) n (%)
- Grade 3 TEAE: Hyperglycaemia (40 mg BIW (N = 7)): 1 (14.3) n (%)
- Grade 3 TEAE: Hypertriglyceridaemia (40 mg BIW (N = 7)): 1 (14.3) n (%)
- Grade 3 TEAE: Lymphocyte count decreased (40 mg BIW (N = 7)): 0 (0) n (%)
- Grade 3 TEAE: Neutropenia (40 mg BIW (N = 7)): 0 (0) n (%)
- Grade 3 TEAE: Neutrophil count decreased (40 mg BIW (N = 7)): 0 (0) n (%)
- Grade 3 TEAE: Parkinsonism (40 mg BIW (N = 7)): 0 (0) n (%)
- Grade 3 TEAE: Pyrexia (40 mg BIW (N = 7)): 1 (14.3) n (%)
- Grade 3 TEAE: Rash generalized (40 mg BIW (N = 7)): 0 (0) n (%)
- Grade 3 TEAE: Thrombocytopenia (40 mg BIW (N = 7)): 2 (28.6) n (%)
- Grade 3 TEAE: White blood cell count decreased (40 mg BIW (N = 7)): 1 (14.3) n (%)
- Grade 4: Number of patients with at least one TEAE (40 mg BIW (N = 7)): 2 (28.6) n (%)
- Grade 4 TEAE: Abdominal pain (40 mg BIW (N = 7)): 0 (0) n (%)
- Grade 4 TEAE: Alanine aminotransferase increased (40 mg BIW (N = 7)): 0 (0) n (%)
- Grade 4 TEAE: Anaemia (40 mg BIW (N = 7)): 0 (0) n (%)
- Grade 4 TEAE: Blood creatine phosphokinase increased (40 mg BIW (N = 7)): 0 (0) n (%)
- Grade 4 TEAE: Enterocolitis (40 mg BIW (N = 7)): 0 (0) n (%)
- Grade 4 TEAE: Erythema multiforme (40 mg BIW (N = 7)): 0 (0) n (%)
- Grade 4 TEAE: Erythema nodosum (40 mg BIW (N = 7)): 0 (0) n (%)
- Grade 4 TEAE: Hyperglycaemia (40 mg BIW (N = 7)): 0 (0) n (%)
- Grade 4 TEAE: Hypertriglyceridaemia (40 mg BIW (N = 7)): 0 (0) n (%)
- Grade 4 TEAE: Lymphocyte count decreased (40 mg BIW (N = 7)): 0 (0) n (%)
- Grade 4 TEAE: Neutropenia (40 mg BIW (N = 7)): 2 (28.6) n (%)
- Grade 4 TEAE: Neutrophil count decreased (40 mg BIW (N = 7)): 0 (0) n (%)
- Grade 4 TEAE: Parkinsonism (40 mg BIW (N = 7)): 0 (0) n (%)
- Grade 4 TEAE: Pyrexia (40 mg BIW (N = 7)): 0 (0) n (%)
- Grade 4 TEAE: Rash generalized (40 mg BIW (N = 7)): 0 (0) n (%)
